This note sets out measurements from ChEMBL document CHEMBL2046430, “Synthesis, biological evaluation and molecular docking studies of 3-(1,3-diphenyl-1H-pyrazol-4-yl)-N-phenylacrylamide derivatives as inhibitors of HDAC activity” (Bioorg Med Chem, 2012).

For orientation: IC50 means the midpoint of a concentration-inhibition curve.

The target in one test is Histone deacetylase 2 (Homo sapiens, UniProt Q92769). In words: Inhibition of HDAC2 in human HeLa cell lysate using KI-104 as substrate after 40 mins by fluorescence analysis. In kind it is cell-free.
Chain of Histone deacetylase 2 (Q92769 whole entry): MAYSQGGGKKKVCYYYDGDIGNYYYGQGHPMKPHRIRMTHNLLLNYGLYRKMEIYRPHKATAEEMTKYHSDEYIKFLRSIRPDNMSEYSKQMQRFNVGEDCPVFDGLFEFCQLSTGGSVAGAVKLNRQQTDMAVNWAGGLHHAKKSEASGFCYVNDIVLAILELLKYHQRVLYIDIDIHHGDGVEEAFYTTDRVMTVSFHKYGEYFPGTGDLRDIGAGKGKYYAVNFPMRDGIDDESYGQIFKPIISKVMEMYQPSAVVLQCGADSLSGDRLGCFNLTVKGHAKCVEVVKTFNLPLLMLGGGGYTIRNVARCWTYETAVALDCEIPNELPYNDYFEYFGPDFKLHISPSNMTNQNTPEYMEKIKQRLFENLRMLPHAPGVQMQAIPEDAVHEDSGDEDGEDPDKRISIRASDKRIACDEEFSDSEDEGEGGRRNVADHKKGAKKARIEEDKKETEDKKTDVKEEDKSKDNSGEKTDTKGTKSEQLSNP
Another test concerns HCT-116. Description: Antiproliferative activity against human HCT116 cells after 48 hrs by MTT assay. In kind it is functional, cell-based. Particulars: HCT-116, 48 h. The method in brief:
(§1)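 Cells grown to log phase in RPMI 1640 + 10% FBS, seeded at 2 × 10^4 cells/mL (100 µL/well) and preincubated 24 h at 37 °C, 5% CO2. Compounds added at preset concentrations; MS275 as positive reference. After 48 h exposure, MTT (2.5 mg/mL in PBS) for 4 h, then SDS–isobutanol–HCl solubilization overnight at 37 °C; OD 570 nm. Triplicate wells per concentration, assays repeated ≥3 times; IC50 reported.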
Background: Formazan colour is commonly taken as a measure of viable cells.

A further test relates to A549. In words: Antiproliferative activity against human A549 cells after 48 hrs by MTT assay. Conditions: A549, 48 h. In kind it is functional, cell-based. Summed up: as §1
The next test has as its target Histone deacetylase 1 (Homo sapiens, UniProt Q13547). In words: Inhibition of HDAC1 in human HeLa cell lysate using KI-104 as substrate after 40 mins by fluorescence analysis. In kind it is cell-free.
Test [1] has as its target Histone deacetylase (Homo sapiens) (UniProt Q13547+O15379+Q9UBN7+Q92769+Q9UQL6+Q8WUI4+Q9BY41+Q96DB2+P56524+Q9UKV0+Q969S8). Particulars: HCT-116, 0.1 to 0.8 uM.

Calls of active or inactive are those of the source. No cut-off for these calls is given here. Where only a bound is given, the exact number is not on record here.

Chain of Histone deacetylase 1 (Q13547 whole entry): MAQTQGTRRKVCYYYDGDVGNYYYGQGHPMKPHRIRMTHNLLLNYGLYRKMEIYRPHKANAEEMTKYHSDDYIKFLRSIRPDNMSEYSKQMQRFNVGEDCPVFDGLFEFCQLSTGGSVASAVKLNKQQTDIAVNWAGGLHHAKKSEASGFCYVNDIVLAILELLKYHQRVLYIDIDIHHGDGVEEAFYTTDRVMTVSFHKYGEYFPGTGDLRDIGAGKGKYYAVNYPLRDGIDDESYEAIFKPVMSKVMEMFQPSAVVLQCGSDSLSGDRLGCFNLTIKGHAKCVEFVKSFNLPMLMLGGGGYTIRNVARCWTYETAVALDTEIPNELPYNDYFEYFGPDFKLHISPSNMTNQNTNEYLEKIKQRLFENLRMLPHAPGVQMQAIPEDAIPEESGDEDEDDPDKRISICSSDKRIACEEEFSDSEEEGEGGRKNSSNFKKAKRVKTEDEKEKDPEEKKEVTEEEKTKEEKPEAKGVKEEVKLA

For the compound `COc1ccc(NC(=O)/C=C\c2cn(-c3ccccc3)nc2-c2ccc(C)cc2)cc1`, the IC50 against Histone deacetylase 2 is 6.45 µM; with HCT-116, 9.81 µM; in the test on A549, over 20 µM; against Histone deacetylase 1, 4.05 µM.

Take `O=C(/C=C\c1cn(-c2ccccc2)nc1-c1ccc(Br)cc1)Nc1ccccc1`: the IC50 on Histone deacetylase 2 is 6.52 µM; in the test with HCT-116, 10.7 µM; in the test on A549, over 20 µM; at Histone deacetylase 1, 3.43 µM.

Consider `COc1ccc(NC(=O)/C=C\c2cn(-c3ccccc3)nc2-c2ccc([N+](=O)[O-])cc2)cc1`, for which the IC50 came to 1.15 µM at Histone deacetylase 2, 1.08 µM in the test on HCT-116, 5.17 µM in the test on A549 and 1.02 µM on Histone deacetylase 1.

Consider `COc1ccc(-c2nn(-c3ccccc3)cc2/C=C\C(=O)Nc2ccc(Cl)cc2)cc1`, for which the 50% inhibitory concentration (IC50) at Histone deacetylase 2 turned out to be 2.36 µM; with HCT-116 it was 1.56 µM; in the test on A549, 8.04 µM; against Histone deacetylase 1, 1.09 µM.

In the case of `O=C(/C=C\c1cn(-c2ccccc2)nc1-c1ccc([N+](=O)[O-])cc1)Nc1ccccc1`, the IC50 was determined as 1.15 µM at Histone deacetylase 2, 0.85 µM in the test with HCT-116, 5.18 µM with A549 and 0.92 µM on Histone deacetylase 1.

Take `Cc1ccc(-c2nn(-c3ccccc3)cc2/C=C\C(=O)Nc2ccc(Br)cc2)cc1`: the IC50 against Histone deacetylase 2 worked out at 5.02 µM; with HCT-116, 7.16 µM; with A549, 11.8 µM; against Histone deacetylase 1, 3.33 µM.

Take `COc1ccc(NC(=O)/C=C\c2cn(-c3ccccc3)nc2-c2ccc(OC)cc2)cc1`: the IC50 against Histone deacetylase 2 was determined as 3.02 µM; in the test on HCT-116, 2.12 µM; with A549 it was 8.59 µM; on Histone deacetylase 1, 1.73 µM.

For `O=C(/C=C\c1cn(-c2ccccc2)nc1-c1ccc([N+](=O)[O-])cc1)Nc1ccc(Cl)cc1`, the IC50 against Histone deacetylase 2 stood at 0.57 µM; with HCT-116, 0.64 µM; in the test on A549 it was 3.72 µM; on Histone deacetylase 1 it was 0.46 µM.

Turning to `COc1ccc(NC(=O)/C=C\c2cn(-c3ccccc3)nc2-c2ccc(Br)cc2)cc1`, the IC50 was 5.35 µM against Histone deacetylase 2, 9.69 µM in the test with HCT-116, over 20 µM in the test with A549 and 3.31 µM on Histone deacetylase 1.

As to `O=C(/C=C\c1cn(-c2ccccc2)nc1-c1ccc(Br)cc1)Nc1ccc(Cl)cc1`, the IC50 against Histone deacetylase 2 is 4.99 µM; in the test with HCT-116, 8.37 µM; in the test on A549 it was 15.8 µM; against Histone deacetylase 1, 2.98 µM.

Turning to `O=C(/C=C\c1cn(-c2ccccc2)nc1-c1ccc([N+](=O)[O-])cc1)Nc1ccc(Br)cc1`, the inhibition entry in test [1] was “inactive”. The IC50 on Histone deacetylase 2 is 0.55 µM; in the test with HCT-116 it was 0.62 µM; in the test on A549, 3.71 µM; on Histone deacetylase 1 it was 0.42 µM.

On to `Cc1ccc(-c2nn(-c3ccccc3)cc2/C=C\C(=O)Nc2ccccc2)cc1`, for which the 50% inhibitory concentration (IC50) against Histone deacetylase 2 worked out at 8.75 µM; in the test on HCT-116, 10.4 µM; with A549, 16.1 µM; on Histone deacetylase 1, 4.06 µM.

As for `COc1ccc(-c2nn(-c3ccccc3)cc2/C=C\C(=O)Nc2ccc(Br)cc2)cc1`, the half-maximal inhibitory concentration (IC50) at Histone deacetylase 2 was found to be 2.17 µM; with HCT-116, 1.53 µM; in the test with A549, 7.47 µM; against Histone deacetylase 1 it was 1.05 µM.

On to `O=C(/C=C\c1cn(-c2ccccc2)nc1-c1ccc(Br)cc1)Nc1ccc(Br)cc1`, for which the IC50 against Histone deacetylase 2 was determined as 4.87 µM; with HCT-116, 8.16 µM; in the test on A549, 12.2 µM; on Histone deacetylase 1 it was 2.83 µM.

Consider `COc1ccc(-c2nn(-c3ccccc3)cc2/C=C\C(=O)Nc2ccccc2)cc1`, for which the IC50 was 2.67 µM on Histone deacetylase 2, 2.09 µM in the test with HCT-116, 9.85 µM in the test on A549 and 1.76 µM against Histone deacetylase 1.

In the case of `Nc1ccccc1NC(=O)c1ccc(CNC(=O)OCc2cccnc2)cc1` [ENTINOSTAT], the IC50 in the test with HCT-116 and in the test on A549 was under 0.1 µM throughout.

For the compound `Cc1ccc(-c2nn(-c3ccccc3)cc2/C=C\C(=O)Nc2ccc(Cl)cc2)cc1`, the IC50 against Histone deacetylase 2 turned out to be 5.86 µM; with HCT-116, 7.65 µM; with A549 it was 15.4 µM; against Histone deacetylase 1, 3.65 µM.
